Efflux pump mplx – inhibitors of Candida antifungal efflux pumps expressed in yeast. inhibition, % at 10 µM. S. cerevisiae Candida pump triplex, Nile Red efflux. actives 0.44% (n = 330,000);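 active means plate passing quality check with inhibition over a set limit, or well fluorescence over plate mean plus 4 SD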;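 further: Nile Red retained in pooled yeast measured as flow cytometry median fluorescence; higher means more Nile Red kept so more efflux inhibition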
ABCG2 block – inhibitors of human ABCG2 transporter, ABCB1 counter-screen; Q9UNQ0; IgMXP3 cells, JC-1 efflux, flow cytometry; inhibition, % at 6.6 µM; actives 0.1% (n = 190,000);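 active means inhibition above 80%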
Target sequence (Q9UNQ0 whole entry, looked up): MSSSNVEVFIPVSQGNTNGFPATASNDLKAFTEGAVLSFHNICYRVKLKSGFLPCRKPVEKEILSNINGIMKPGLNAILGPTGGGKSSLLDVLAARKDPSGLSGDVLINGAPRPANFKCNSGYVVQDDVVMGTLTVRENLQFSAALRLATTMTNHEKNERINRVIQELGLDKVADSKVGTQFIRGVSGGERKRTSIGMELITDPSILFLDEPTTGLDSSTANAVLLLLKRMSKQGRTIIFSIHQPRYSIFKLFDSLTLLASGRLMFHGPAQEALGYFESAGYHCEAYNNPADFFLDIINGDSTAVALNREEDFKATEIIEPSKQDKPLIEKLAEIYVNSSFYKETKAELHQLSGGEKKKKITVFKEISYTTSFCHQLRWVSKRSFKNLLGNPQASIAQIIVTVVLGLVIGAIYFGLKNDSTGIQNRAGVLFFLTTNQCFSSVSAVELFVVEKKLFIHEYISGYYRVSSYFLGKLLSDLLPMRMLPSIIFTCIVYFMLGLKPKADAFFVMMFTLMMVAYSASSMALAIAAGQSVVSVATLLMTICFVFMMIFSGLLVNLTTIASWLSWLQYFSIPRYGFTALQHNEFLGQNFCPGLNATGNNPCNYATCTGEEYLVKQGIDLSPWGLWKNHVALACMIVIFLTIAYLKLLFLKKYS
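Test system: ABCG2 IgMXP3 and barcoded ABCB1 CCRF-Adr cell mix; Schedule: cells with compound and JC-1, 10 min at 25 °C, rotating, no wash; Technique: flow cytometry of retained JC-1 fluorescence; Measure: % inhibition of efflux relative to nicardipine and DMSO; Controls: nicardipine high and DMSO low controls.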
MEKK2wt PB1 HTS – raises or lowers MEK5 binding to wildtype human MEKK2 PB1 domain | Q9Y2U5 | bead flow cytometry, Alexa488-MEK5 binding to MEKK2 WT; actives lie on both sides | binding response (% of control), % at 10 µM | actives 1.1% (n = 290,000) | AID 1531; in the data active means binding response below about 67% or above about 130%
ABCB1 inh – blocks JC-1 efflux by human ABCB1 transporter; P08183; CCRF-Adr cells, flow cytometry; inhibition, % at 6.6 µM; actives 0.067% (n = 190,000); in the data active means inhibition above about 40%;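 further: higher value means more JC-1 retained so stronger ABCB1 efflux block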
MEKK3 PB1 HTS – modulators (inhibitors or enhancers) of MEK5 binding to human MEKK3 PB1 domain; Q99759; bead-based flow cytometry, Alexa488-MEK5 binding to MEKK3; actives lie on both sides; 0 = blocked by unlabeled MEK5, 100 = vehicle; binding response (% of control), % at 10 µM; actives 1.4% (n = 290,000); AID 1529;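 active means binding response more than 3 SD above or below the average of its plate-row segment, actives on both sides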;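 further: Alexa488 bead fluorescence after subtracting the streptavidin-only scavenger bead signal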
MEKK2 mut-MEK5 – signal of MEK5 binding to mutant human MEKK2 PB1 domain; percent response, % at 10 µM; actives 0.35% (n = 290,000); bead flow cytometry, Alexa488-MEK5 binding to MEKK2 mutant; in the data active means percent response above about 24%, passing the limit was not always enough
MEKK2wt confirm – raises or lowers MEK5 binding to wildtype human MEKK2, retest | binding response (% of control), % at 10 µM | actives 2.4% (n = 5,900) | shares compounds with MEKK3 PB1 HTS | bead flow cytometry, Alexa488-MEK5 binding to MEKK2 WT; actives lie on both sides; in the data active means binding response below about 16% or above about 210%; inactive means in between
MEKK2mut confirm – signal of MEK5 binding to mutant human MEKK2, retest | actives 2% (n = 5,900) | percent response, % at 10 µM | shares compounds with MEKK3 PB1 HTS | bead flow cytometry, Alexa488-MEK5 binding to MEKK2 mutant; in the data active means percent response mostly above about 71%, no sharp cut-off; inactive means mostly below about 38%;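 further: higher means compound restores mutant binding toward wildtype level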
MEKK3 confirm – confirmation of inhibitors of MEK5 binding to human MEKK3; shares compounds with MEKK3 PB1 HTS; bead flow cytometry, Alexa488-MEK5 binding to MEKK3; stronger effect = lower value; binding response (% of control), % at 10 µM; actives 1.8% (n = 5,900); AID 1894;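 active means binding response below 72% of control, or above a set upper limit, though filed actives all read lower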
A number is an active result; 0 = inactive; ? = inconclusive; - = no result given; [ ] = remark or other dose. Shown are actives, neighbours in structure and some others; about 2.5% of the full set was active somewhere.

SMILES | Efflux pump mplx | ABCG2 block | MEKK2wt PB1 HTS | ABCB1 inh | MEKK3 PB1 HTS | MEKK2 mut-MEK5 | MEKK2wt confirm | MEKK2mut confirm | MEKK3 confirm
O=C(O)c1cccc(-n2cc(-c3cccc(C(F)(F)F)c3)cn2)c1 | 0 | - | 0 | - | 0 | 0 | - | - | -
CCCCNC(=O)C1CCCN1C(=O)NC1CCCCC1 (centres undefined) | 0 | 0 | 3.0[inhibitor] | 0 | 2.0[inhibitor] | 0 | 0 | 0 | 0
COC(=O)CCCC1=CC2=C(c3ccccc3)C(=O)C(C)(OC(=O)C3CCCC3)C(=O)C2=CN1C1CC1 (centres undefined) | 0 | - | 155 | - | 0 | 0 | 0 | 0 | 0
N#C/C(=C\c1ccc(C#N)cc1)C(=O)N1CCCC1 | 0 | 0 | 0 | 0 | 71[inhibitor] | 0 | 0 | 0 | 0
O=C(C1CCCO1)N1CCN(C(=S)Nc2ccccc2C(F)(F)F)CC1 (centres undefined) | 0 | 0 | 0 | 0 | 0 | 0 | - | - | -
CCc1cccc(NC(=S)N(CCOC)C2CCN(C(C)=O)CC2)c1 | 0 | - | 0 | - | 123.0 | 34.0 | 0 | 0 | 0
Cc1noc(/C=C/c2ccc(-c3ccccc3Cl)o2)c1[N+](=O)[O-] | 0 | 0 | 0 | 0 | 0 | 92 | 0 | 0 | 54
COc1cc(OC)cc(OCC(O)Cn2ccnc2C)c1 (centres undefined) | 0 | 0 | 2.0[inhibitor] | 0 | 2.0[inhibitor] | 0 | 0 | 0 | 0
CCOC(=O)/C=C1\Nc2ccccc2SC1=O | 0 | 0 | 2.0[inhibitor] | 0 | 2.0[inhibitor] | 0 | 0 | 0 | 0
COc1ccc(CN(C)CC(=O)N2CCc3ccccc3C2)cc1 | 0 | - | 0 | - | 0 | 0 | - | - | -
CCOC(=O)c1cccc(NC(=O)c2c(N)n(C)c(=O)[nH]c2=O)c1 | 0 | - | 0 | - | 0 | 0 | - | - | -
O=C1C(Cc2ccc(Br)cc2)SC(=Nc2ccccc2)N1c1ccccc1 (centres undefined) | 0 | 0 | 0 | 0 | 0 | 0 | - | - | -
CC1(C)CC(=O)C([N+](=O)[O-])=C(NCCCC(=O)O)C1 | 0 | 0 | 0 | 0 | 64[inhibitor] | 0 | 0 | 0 | 0
Cn1c(O)c(C2=c3ccccc3=NC2=O)[nH]c1=S | 0 | 0 | 0 | 0 | 75.0[inhibitor] | 0 | 0 | 0 | 0
CC(Oc1ccc(F)cc1)C(=O)Nc1ccccc1N1CCCCC1 (centres undefined) | 0 | - | 0 | - | 0 | 0 | - | - | -
COc1ccc(/C=C(/NC(=O)c2ccco2)C(=O)N2CCCCC2)cc1 | 0 | - | 0 | - | 0 | 0 | - | - | -
CC(C)CCN(C(=S)Nc1cccc(F)c1)C1CCN(C(C)C)CC1 | 0 | 0 | 0 | 0 | 0 | 0 | - | - | -
CCOC(=O)C1CCN(C(=O)COC(=O)COc2ccc(Cl)cc2)CC1 | 0 | 0 | 0 | 0 | 37.0[inhibitor] | 0 | 0 | 0 | 0
COc1ccc(CNC(=S)Nc2cccc(C)c2C)cc1 | 0 | 0 | 0 | 0 | 78.0[inhibitor] | 0 | 0 | 0 | 0
CCc1ccc(C(=O)N/N=C/c2cccc3ccccc23)nc1 | 0 | 0 | 0 | 0 | 0 | 0 | - | - | -
CN1CCN(CCCNC(=O)c2ccc(/C=C3\Sc4ccccc4N(Cc4ccccc4F)C3=O)cc2)CC1 | - | 0 | 167 | 0 | 0 | 0 | 0 | 0 | 0
CCOc1ccc(OCc2cccc(C(=O)Nc3ccc(CN4CCCCC4)cc3)c2)cc1 | 0 | 0 | 161.0 | 0 | 0 | 0 | 0 | 0 | 0
Cc1ccc(S(=O)(=O)NC(C)(C)CN2CCC(Cc3ccccc3)CC2)cc1 | 0 | - | 0 | - | 0 | 0 | - | - | -
COc1ccc(NC(=O)C(=O)c2cn(CC(=O)N3CCCC3)c3ccccc23)c(OC)c1 | 0 | - | 0 | - | 0 | 0 | - | - | -
CS(=O)(=O)NCCSCc1ccccc1 | 0 | 0 | 0 | 0 | 0 | 0 | - | - | -
SMILES | Efflux pump mplx | ABCG2 block | MEKK2wt PB1 HTS | ABCB1 inh | MEKK3 PB1 HTS | MEKK2 mut-MEK5 | MEKK2wt confirm | MEKK2mut confirm | MEKK3 confirm
CCOc1ccc(N(C(=O)c2cnccn2)C(C(=O)NC2CCCCC2)c2ccc(O)cc2)cc1 (centres undefined) | 0 | 0 | 0 | 0 | 0 | 0 | - | - | -
O=C(COC(=O)Cc1ccccc1[N+](=O)[O-])NCc1ccc(Cl)cc1 | 0 | 0 | 0 | 0 | 143.0 | 0 | 0 | 0 | 0
O=C(C1CCCO1)N1CCN(c2ccccn2)CC1 (centres undefined) | 0 | 0 | 0 | 0 | 73[inhibitor] | 0 | 0 | 0 | 0
O=C1COc2ccc(C(=O)COC(=O)c3ccccn3)cc2N1 | 0 | - | - | - | - | - | - | - | -
Cn1cnnc1Sc1nc([N+](=O)[O-])nn1C | 0 | 0 | 0 | 0 | 0 | 0 | - | - | -
CC(C)C(=O)COc1c2occc2cc2ccc(=O)oc12 | 0 | - | - | - | - | - | - | - | -
CC(=O)N(C(C)=O)C1=C(C#N)C2(CCCCC2)Cc2ccccc21 | 0 | 0 | 0 | 0 | 0 | 0 | - | - | -
O=C(NCCN1C(=O)S/C(=C\c2ccccc2)C1=O)C1CCN(S(=O)(=O)c2cccs2)CC1 | 0 | 0 | 0 | 0 | 0 | 0 | - | - | -
COc1cc(/C=C/C(=O)Nc2ccncc2)cc(OC)c1OC | 0 | 0 | 0 | 0 | 146 | 0 | 0 | 0 | 0
O=C(Nc1ccc(Cl)cc1)NC1CCCCC1Cc1ccco1 (centres undefined) | 0 | 0 | 46[inhibitor] | 0 | 69[inhibitor] | 0 | 0 | 0 | 0
c1ccc(Nc2c(-c3ccco3)nc3ccccn23)cc1 | 0 | 0 | 0 | 0 | 0 | 0 | - | - | -
COc1ccc(-c2noc(CCC(=O)NCC3CCN(Cc4cccc(C)c4)CC3)n2)cc1 | 0 | 0 | 143 | 0 | 0 | 39 | 0 | 0 | 0
NNC(=O)/C(=C\c1ccc(Br)cc1)NC(=O)c1cccs1 | 0 | 0 | 0 | 0 | 0 | 0 | - | - | -
CCC(C)NCCOc1cccc(Br)c1 (centres undefined) | 0 | 0 | 0 | 0 | 157.0 | 0 | 0 | 0 | 0
CCCCNC(=O)NNC(=O)COc1cccc(C)c1C | 0 | 0 | 0 | 0 | 0 | 0 | - | - | -
CC(C)C(OC(=O)C1=Cc2ccccc2OC1)C(=O)NC1CCCC1 (centres undefined) | 0 | 0 | 0 | 0 | 131.0 | 0 | 0 | 0 | 0
CCn1c(SCC(=O)N2CCCCCC2)nc2c(c1=O)SCC2 | 0 | - | 0 | - | 0 | 0 | - | - | -
CCOC(=O)C1=C(c2ccccc2)Nc2ncnn2C1c1ccc(C(=O)O)cc1 (centres undefined) | 0 | - | ? | - | ? | 0 | - | - | -
Cc1occc1-c1nnc(SCC(=O)c2ccc(Cl)cc2)n1CC1CCCO1 (centres undefined) | 0 | 0 | 3.0[inhibitor] | 0 | 2.0[inhibitor] | 0 | 0 | 0 | 0
O=C(CN1CCCCCC1)N/N=C/c1cccc(Cl)c1Cl | 0 | 0 | 0 | 0 | 0 | 0 | - | - | -
Oc1ccc(/C=N/Nc2cc(N3CCOCC3)nc(N3CCOCC3)n2)cc1O | 0 | 0 | 0 | 0 | 0 | 0 | - | - | -
O=C(Cn1cc2c(n1)CCCC2)NCCCN1CCCC1 | 0 | 0 | 134 | 0 | 0 | 0 | 0 | 0 | 0

Screening results deposited in PubChem by NMMLSC.
